The record followed here is ChEMBL document CHEMBL1156162, “Investigating the anti-proliferative activity of styrylazanaphthalenes and azanaphthalenediones” (Bioorg Med Chem, 2010).

SMILES strings stand for the structures. Where only a bound is given, the exact number is not on record here.

As a reminder, the IC50 is the concentration that gives 50% inhibition.

Series [1] has as its system SK-N-MC. Kind of series: Cytotoxicity against human SK-N-MC cells after 72 hrs by MTT assay. The series is classed as functional, cell-based. In short, it runs like this:
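SK-N-MC cells in MEM with 10% FBS, pyruvate, non-essential amino acids, glutamine, antibiotics and fungizone. Seeded 24 h before treatment, then 72 h with varying concentrations. MTT (5 mg/mL stock) added for 2 h at 37 °C, followed by lysis and OD at 570 nm. IC50 derived; triplicate wells, experiments repeated 3–7 times.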

For series [2], the system named is HCT-116. As to the kind of experiment: Cytotoxicity against human HCT116 cells after 24 to 96 hrs by MTS assay. The series is classed as functional, cell-based. The gist of the method: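 HCT116 cells grown as monolayers in DMEM with 12% FBS and antibiotics at 37 °C, 5% CO2. Seeded at 3.5×10³, 7×10³ or 9×10³ cells/well, cultured 18 h, then exposed to 0.58 or 46 µmol/L final for 24, 48 or 96 h at 37 °C. Medium replaced with phenol red-free DMEM, MTS added for 1 h, absorbance read at 490 nm.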
(In general: Formazan colour is commonly taken as a measure of viable cells.)

Series [3] is described as follows: Lipophilicity, log K by RT-HPLC method. It is filed as physicochemical. The gist of the method:
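RP-HPLC on a C18 column (5 µm, 4.6 × 250 mm) with photodiode array detection, column at 30 °C and samples at 10 °C. Lipophilicity expressed as capacity factor k and calculated log k.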

For series [4], the system named is HCT-116. As to the kind of experiment: Cytotoxicity against human HCT116 cells assessed as decrease in survival fraction of cells at 0.58 uM after 24 hrs by colonogenic assay. It is filed as functional. The gist of the method: (§1)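 HCT116 cells (8.5×10⁴ or 2.1×10⁵) were seeded in 35-mm dishes and held 18 h, then exposed to 0.58 or 46 µM in medium for 24 h or 96 h. Cells were trypsinised and re-seeded drug-free, then grown 9 days at 37 °C. Colonies were fixed in ethanol, stained with crystal violet, and those of ≥50 cells counted. Survival fraction was taken relative to untreated cells; means of 3 or 2 experiments.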

The subject of series [5] is HCT-116. As to the kind of experiment: Cytotoxicity against human HCT116 cells assessed as decrease in survival fraction of cells at 46 uM after 24 hrs by colonogenic assay. The series is classed as functional. The gist of the method:
as §1

Series [6] relates to HCT-116. As to the kind of experiment: Cytotoxicity against human HCT116 cells assessed as decrease in survival fraction of cells at 0.58 uM after 96 hrs by colonogenic assay. The series is classed as functional. In short, it runs like this: as §1
For series [7], the system named is HCT-116. As to the kind of experiment: Cytotoxicity against human HCT116 cells assessed as decrease in survival fraction of cells at 46 uM after 96 hrs by colonogenic assay. The series is classed as functional. The gist of the method:
as §1

Series [8] has as its system NIH3T3 (Mus musculus). Kind of series: Cytotoxicity against mouse NIH/3T3 cells assessed as IC50.
A short description of series [9]: Cytotoxicity against mouse NIH/3T3 cells assessed as viable cells after 72 hrs by MTT assay. It is filed as cell-based. The following applies: NIH3T3, 72 h.
In series [10] the test system is L1210. As to the kind of experiment: Antiproliferative activity against mouse L1210 cells. It is filed as functional, cell-based.
The test system of series [11] is NIH3T3 (Mus musculus). As to the kind of experiment: Cytotoxicity against mouse NIH/3T3 cells assessed as IC50. The source holds these as a separate data set.

For the molecule `Cc1nc2ccc([N+](=O)[O-])cc2c(=O)n1C(N)=O`, the IC50 in series [1] is over 6.25 µM; in [2], over 92 µM. For the same molecule, the “log K” value in series [3] worked out at 0.958.
The molecule `COc1cccc(/C=C/c2nc3ccccc3c(=O)[nH]2)c1` gave an IC50 in [1] of 5.13 µM. Moreover, the “log K” value in series [3] worked out at 1.184.
`O=c1[nH]c(/C=C/c2ccc(O)c(O)c2O)nc2ccccc12` returned an IC50 in [2] of over 46 µM. Moreover, the “log K” value in series [3] is listed as 0.551.
For the molecule `Cc1nc2ccccc2c(=O)n1C(N)=O`, the results for the IC50 in [1] and in series [2] were over 6.25 µM and over 600 µM, respectively. For the same molecule, the “log K” value in [3] amounted to 0.553.
For `CC(=O)NC1=CC(=O)c2cnc(C)nc2C1=O`, the IC50 in series [2] amounted to 17 µM. The “log K” value in series [3] amounted to 0.017. Further, the Activity in series [4] was 1.2; in [5] it was 0; in [6] it was 0.26; in series [7], 0.
`COc1ccc(/C=C/c2nc(Cl)c3ccccc3n2)cc1`: the IC50 in [1] is 4.34 µM; in series [8] it was over 100 µM. Also, the “log K” value in series [3] came to 1.134.
Consider `O=c1[nH]c(/C=C/c2ccc(Br)cc2)nc2ccccc12`, for which inhibition in series [1] was half-maximal at 2.85 µM (IC50). Besides, the “log K” value in [3] was found to be 1.593.
Consider `COc1ccccc1/C=C/c1nc2ccccc2c(=O)[nH]1`, for which the IC50 amounted to 2.88 µM in [1], 1.58 µM in series [2] and 1.17 µM in series [9]. Besides, the “log K” value in series [3] was found to be 1.151.
As to `COc1ccc2nc(/C=C/c3ccccc3)[nH]c(=O)c2c1`, half-maximal inhibition in series [10] (IC50) was put at 3.59 µM.
With `O=Cc1ccc(/C=C/c2nc3ccccc3c(=O)[nH]2)cc1`, the IC50 in series [1] is over 6.25 µM. Moreover, the “log K” value in series [3] is recorded as 1.035.
As for `COc1ccc(/C=C/c2nc(Cl)c3ccccc3n2)c(OC)c1`, the results for the IC50 in [1], in series [2] and in series [8] were 1.75 µM, 23 µM and 34.1 µM, respectively. Further, in [3], the “log K” value amounted to 1.195.
In turn, `CC(=O)N(O)CCCCCNC(=O)CCC(=O)N(O)CCCCCNC(=O)CCC(=O)N(O)CCCCCN` [DEFEROXAMINE] had an IC50 in [1] of 9.89 µM.
Turning to `Clc1nc(/C=C/c2ccccc2)nc2ccccc12`, the IC50 in series [1] was 4.96 µM; in [9], 3.04 µM. The “log K” value in series [3] is recorded as 1.109.
`O=c1[nH]c(/C=C/c2cccc(Cl)c2)nc2ccccc12`: the IC50 in series [1] was over 6.25 µM. Also, the “log K” value in [3] is given as 1.506.
For `COc1ccc(/C=C/c2nc3ccccc3c(=O)[nH]2)c(OC)c1` the same measures were over 6.25 µM and 1.198.
On the same counts, the results for `O=c1[nH]c(/C=C/c2cccc(Br)c2)nc2ccccc12` are over 6.25 µM and 1.59.
With `COc1ccccc1/C=C/c1nc(Cl)c2ccccc2n1`, the IC50 in series [1] was 0.58 µM; in [2] it was 9.4 µM; in series [8], over 100 µM; in series [11] it was over 100 µM. Further, in [3], the “log K” value came out at 1.365. Moreover, the Activity is 0.43 in [4], 0.03 in [5], 0 in series [6] and 0 in series [7].
With `COc1cccc(/C=C/c2nc(Cl)c3ccccc3n2)c1`, the IC50 in [1] was 5.28 µM; in series [8], over 100 µM. Moreover, the “log K” value in series [3] was 1.183.
Take `O=c1[nH]c(/C=C/c2ccccc2Br)nc2ccccc12`: the IC50 was over 6.25 µM in series [1] and over 46 µM in series [2]. The “log K” value in series [3] was 1.483.
In the case of `Oc1cccc2ccc(/C=C/c3ccc(Cl)cc3)nc12`, the IC50 in [1] was found to be 0.7 µM. In addition, the “log K” value in series [3] came to 1.539.
For the molecule `COc1ccc(/C=C/c2nc3ccccc3c(=O)[nH]2)cc1`, the figures for the IC50 in [1], in [2] and in [8] were over 6.25 µM, over 46 µM and over 100 µM, respectively. In addition, the “log K” value in series [3] was found to be 1.135.
As for `COc1cccc2c1C(=O)c1c(O)c3c(c(O)c1C2=O)C[C@@](O)(C(=O)CO)C[C@@H]3O[C@H]1C[C@H](N)[C@H](O)[C@H](C)O1` [DOXORUBICIN], the IC50 in series [1] is 0.12 µM; in [2] it was 5.95 µM.
Take `O=c1[nH]c(/C=C/c2ccccc2)nc2ccccc12`: the IC50 is 1.39 µM in series [1], 2.53 µM in series [2] and 2.4 µM in [9]. Besides, the “log K” value in series [3] was determined as 1.115.
Turning to `O=c1[nH]c(/C=C/c2ccc(Br)cc2)nc2ccc([N+](=O)[O-])cc12`, the IC50 in [1] is over 6.25 µM. In series [3], the “log K” value is reported as 1.675.
Consider `CC(=O)C1=CC(=O)c2nc(C)ccc2C1=O`, for which the midpoint of inhibition in [2], the IC50, lay at 10.9 µM. Also, the Activity in [4] was 1.07; in [5], 0.04; in series [6], 0.21; in series [7] it was 0.
